Experimental data as given in ChEMBL document CHEMBL1121642, “Synthesis and antiherpetic activity of some 4-[(aryloxy)alkyl]pyrazoles” (1981).
≈ marks a conversion by molar mass, not a printed value. Calls of active or inactive are those of the source. No cut-off for these calls is given here.

How the values were obtained:
[1] = system: Human alphaherpesvirus 2; test: Tested in vitro for minimum inhibitory activity against Herpes simplex virus type -2 (HSV-2); Inactive; assay type: functional, organism-based
[2] = system: Human alphaherpesvirus 2; test: Tested in vitro for minimum inhibitory activity against Herpes simplex virus type -2 (HSV-2); assay type: functional
[3] = species: Mus musculus; test: Effect on the survival rate of mice infected intravaginally with Herpes simplex virus type -2 (HSV-2) at 10% dosage twice in a day; assay type: functional
In short: (§1)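 Mice infected intravaginally with a tampon (dental pellet) saturated with HSV suspension. Aqueous drug solution given intravaginally b.i.d. on cotton tampons, starting 4 h postinfection. Each tampon stayed in 24 h, was re-moistened with 0.02 mL drug 6 h after insertion, and was replaced daily. Deaths were recorded daily to 14 days. Read-out: % survival and average survival time, with survivors scored >14 days.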

[4] = species: Mus musculus; test: Effect on the survival rate of mice infected intravaginally with Herpes simplex virus type -2 (HSV-2) at 5% dosage twice in a day; assay type: functional; in short: as §1
[5] = system: Mus musculus; test: Effect on the survival rate of mouse infected with herpes genitalis (HSV-2) administered intravaginally at 5% dosage twice in a day; assay type: functional
In short: (§2)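 HSV-2 mouse genital model, infected intravaginally. Drug prepared in water + 1% gum tragacanth and given intravaginally b.i.d. via saturated cotton tampons, starting 4 h postinfection. Tampons were re-dosed with 0.02 mL 6 h after insertion and replaced daily. Test ended at day 14, with survivors assigned survival time >14 days. Read-out: % survival and average survival time.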

[6] = system: Mus musculus; test: Effect on the survival rate of mouse infected with herpes genitalis (HSV-2) administered intravaginally at 2% dosage twice in a day; assay type: functional; in short: as §2

Structure (SMILES) | MIC [1] | MIC [2] | other results
CCc1n[nH]c(CC)c1CCCCCCOc1cc(Cl)c(OC)cc1Cl | inactive |  | 
CCc1n[nH]c(CC)c1CCCCCCCOc1ccc(OC)cc1Cl |  | 6 mg/L (≈ 15.8 µM) | 
COc1ccc(OCCCCCCCc2c(C)nn(C)c2C)c(Cl)c1 |  | 0.7 mg/L (≈ 1.92 µM) | Average survival [3]: >10 days; Survival [3]: 30%; Average survival [4]: >7 days; Survival [4]: 10%
CCc1n[nH]c(CC)c1CCCCCCOc1ccc(OC)cc1 | inactive |  | 
O=c1[nH]c(=O)n([C@H]2C[C@H](O)[C@@H](CO)O2)cc1I [IDOXURIDINE] |  |  | Average survival [5]: >9 days; Survival [5]: 10%; Average survival [6]: >11 days; Survival [6]: 40%
CCCn1nc(C)c(CCCCCCOc2ccc(OC)cc2Cl)c1C |  | 1.5 mg/L (≈ 3.96 µM) | 
CCc1nn(-c2ccccc2)c(CC)c1CCCCCCOc1ccc(OC)cc1Cl |  | 3 mg/L (≈ 6.8 µM) | 
CCc1n[nH]c(CC)c1CCCCCCOc1ccc(SC)cc1Cl | inactive |  | 
CCc1n[nH]c(CC)c1CCCCCCOc1ccccc1 | inactive |  | 
CCc1n[nH]c(CC)c1CCCCCCOc1ccc(Br)cc1 | inactive |  | 
CCc1n[nH]c(CC)c1CCCCCCOc1ccc(O)cc1Cl |  | 12 mg/L (≈ 34.2 µM) | 

Now from value to compound, other results behind:

MIC [1] | MIC [2] | Structure (SMILES) | other results
inactive |  | CCc1nn(C(C)=O)c(CC)c1CCCCCCOc1ccc(OC)cc1Cl | 
 | 6 mg/L (≈ 13.8 µM) | CCc1nn(CCN(C)C)c(CC)c1CCCCCCOc1ccc(OC)cc1Cl | 
 | 6 mg/L (≈ 13.3 µM) | CCOC(=O)Cn1nc(CC)c(CCCCCCOc2ccc(OC)cc2Cl)c1CC | 
 | 3 mg/L (≈ 8.22 µM) | CCc1nn(C)c(CC)c1CCCCCOc1ccc(OC)cc1Cl | 
 | 12 mg/L (≈ 29.3 µM) | CCc1nn(CCO)c(CC)c1CCCCCCOc1ccc(OC)cc1Cl | 
inactive |  | CCc1nn(CC(F)(F)F)c(CC)c1CCCCCCOc1ccc(OC)cc1Cl | 
 | 6 mg/L (≈ 15.8 µM) | CCc1nn(C)c(CC)c1CCCCCCOc1ccc(OC)cc1Cl | 
